Experiment: [18F]FDG-PET in patients
Type: in vivo, human
Procedure, shortened: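 Patients fasted 6 h, and blood glucose was checked just before injection to be below 150 mg/dL. They received 300-500 MBq [18F]FDG, with PET/CT started 90 min p.i. at 2 min per bed position. A low-dose CT (120 […], 20 mAs) in shallow inspiration provided attenuation correction. Emission data were corrected for randoms, dead time, scatter and attenuation. Read-outs were SUVmean/SUVmax.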

[1] = NSCLC lesion, patient with T-cell lymphoma and NSCLC
[2] = bone marrow (BM), patient with multiple myeloma
[3] = hottest lesion in the 5th rib left, patient with multiple myeloma
[4] = lymphoma lesion, patient with T-cell lymphoma and NSCLC
[5] = nodal lesions, patient with chronic lymphocytic leukemia and suspected transformation into aggressive B-cell lymphoma

In the case of `O=C[C@H]([18F])[C@@H](O)[C@H](O)[C@H](O)CO` [[^18F]FDG, 2-[^18F]Fluoro-2-desoxyglucose], the SUVmax [1] is reported as 38.57, the SUVmean [1] is reported as 26.36 and the SUVmax [2] is reported as 6.24. For the same molecule, the SUVmean [2] was 3.77, the SUVmax [3] was 8.06 and the SUVmean [3] was 5.23. For the same molecule, the SUVmax [4] was 50.91, the SUVmean [4] was 29.82 and the SUVmax [5] was 5.94. It also gave an SUVmean [5] of 3.66.

Source: paper PMC4377730 (Theranostics, 2015)
